Source: PubChem
MEKK2 WT-MEK5 = modulators of MEK5 binding to wildtype MEKK2, primary screen, biochemical, multiplex bead flow cytometry, Alexa488-MEK5 | Mitogen-activated protein kinase kinase kinase 2 (Homo sapiens), Q9Y2U5 | Alexa488-MEK5 binding to MEKK2 WT; actives lie on both sides | binding response (% of control), % at 10 µM | 1.1% of 290,000 active | AID 1531, 2009; in the data active means binding response below about 67% or above about 130%
IMP-1 inh-1 = IMP-1 metallo-beta-lactamase inhibitors, primary screen, biochemical, epi-absorbance readout, Pseudomonas aeruginosa enzyme. purified IMP-1, nitrocefin hydrolysis, epi-absorbance fluorescence. inhibition, % at 5.6 µM. AID 1556, 2009. 0.45% of 290,000 active. metallo-beta-lactamase IMP-1 (Pseudomonas aeruginosa);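 active means inhibition above the mean plus 3 SD of all compounds in the same screening run, cut at about 4.5% in these data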
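System: purified IMP-1 / Input: IMP-1 dispensed at 0.2 nM / Medium: 50 mM HEPES pH 7.1, 50 µM ZnSO4, 0.05% Brij 35 / Timing: 15 min enzyme–compound preincubation, then 25 min nitrocefin reaction, 25 °C / Technique: plate fluorescence quenching by hydrolysis product, ex 480/em 530 nm / Repeats: singlicate testing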
MEKK3 PB1 HTS = modulators of MEKK3-MEK5 PB1 binding, primary screen, biochemical, wildtype MEKK3, multiplex bead flow cytometry, Alexa488-MEK5. Mitogen-activated protein kinase kinase kinase 3 (Homo sapiens), Q99759. AID 1529, 2009. 1.4% of 290,000 active. bead-based flow cytometry, Alexa488-MEK5 binding to MEKK3; actives lie on both sides; 0 = blocked by unlabeled MEK5, 100 = vehicle. binding response (% of control), % at 10 µM;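 active means binding response more than 3 SD above or below the average of its plate-row segment, actives on both sides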;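 further: Alexa488 bead fluorescence after subtracting the streptavidin-only scavenger bead signal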
MEKK2mut PB1 HTS = MEK5 binding signal on mutant MEKK2 PB1, primary screen, biochemical, multiplex bead flow cytometry, Alexa488-MEK5; Alexa488-MEK5 binding to MEKK2 mutant; percent response, % at 10 µM; 0.35% of 290,000 active; AID 1530, 2009; in the data active means percent response above about 24%, passing the limit was not always enough
VIM-2 inh = VIM-2 metallo-beta-lactamase inhibitors, primary screen, biochemical, epi-absorbance readout, Pseudomonas aeruginosa enzyme; AID 1527, 2009; inhibition, % at 5.6 µM; purified VIM-2, nitrocefin hydrolysis, epi-absorbance fluorescence; 0.89% of 290,000 active;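 active means inhibition above the mean of all tested compounds plus 3 SD, cutoff set per screening run, cut at about 7.5% in these data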;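 further: red hydrolysis product quenches plate fluorescence so inhibitors raise well fluorescence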
IMP-1 inh-2 = IMP-1 metallo-beta-lactamase inhibitors, confirmation, selectivity assay for selective VIM-2 inhibitor project, biochemical, epi-absorbance readout, triplicate | inhibition, % at 5.6 µM | 1,300 tested, under 10 active | purified IMP-1, nitrocefin hydrolysis, epi-absorbance fluorescence | shares compounds with VIM-2 inh; call rule not given here
VIM-2 FRET inh = VIM-2 inhibitors in FRET format, confirmation, artefact control for selective VIM-2 inhibitor project, biochemical, epi-absorbance artifact exclusion. shares compounds with VIM-2 inh. 23% of 1,300 active. purified VIM-2, CCF2 FRET substrate hydrolysis. inhibition, % at 5.6 µM;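 active means inhibition above the mean of all tested compounds plus 3 SD, cut at about 19% in these data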
TEM-1 inh = TEM-1 serine beta-lactamase inhibitors, counter-screen for VIM-2 inhibitor project, biochemical, epi-absorbance, HTS | Purified TEM-1, nitrocefin hydrolysis, epi-absorbance fluorescence | 3% of 1,300 active | inhibition, % at 5.6 µM | shares compounds with VIM-2 inh;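 active means inhibition above that campaign's mean inhibition plus 3 SD, cut at about 0.46% in these data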
Target sequence (P62593 whole entry, looked up): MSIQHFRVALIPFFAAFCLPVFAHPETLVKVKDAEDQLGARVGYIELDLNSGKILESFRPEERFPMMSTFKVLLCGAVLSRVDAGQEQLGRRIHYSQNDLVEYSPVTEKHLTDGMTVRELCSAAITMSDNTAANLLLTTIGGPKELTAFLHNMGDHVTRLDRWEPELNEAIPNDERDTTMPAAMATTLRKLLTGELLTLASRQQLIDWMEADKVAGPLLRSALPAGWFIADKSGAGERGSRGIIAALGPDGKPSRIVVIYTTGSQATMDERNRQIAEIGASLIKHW
VIM-2 confirm 2 = VIM-2 metallo-beta-lactamase inhibitors, confirmation, biochemical, epi-absorbance, hits shared with IMP-1 screen | shares compounds with VIM-2 inh | purified VIM-2, nitrocefin hydrolysis | inhibition, % at 5.6 µM | 96% of 1,300 active | AID 2187, 2009;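 active means inhibition of the VIM-2 beta-lactamase enzyme above about 11% from the earlier first-round screen, limit read from the data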
Each line names hits and unclear results; the compound was inactive in the other large screens (follow-up assays come after a bar, where shown). This is a sample that favours compounds with a hit; in the whole collection about 3.4% have one here.

Cc1nn2c(-c3ccc(S(=O)(=O)N4CCN(CCO)CC4)o3)nnc2c2ccccc12	VIM-2 inh 26 | IMP-1 inh-2 inactive | VIM-2 FRET inh inactive | TEM-1 inh inactive | VIM-2 confirm 2 35
CCn1c(SCC(=O)N2CCN(C)CC2)nc2c1c(=O)n(C)c(=O)n2C	VIM-2 inh 55 | IMP-1 inh-2 inactive | VIM-2 FRET inh inactive | TEM-1 inh inactive | VIM-2 confirm 2 63
COc1ccc(Cn2c(=O)[nH]c3cc(C(=O)Nc4ccc(N5CCN(C)CC5)cc4)ccc32)cc1	VIM-2 inh 16 | IMP-1 inh-2 inactive | VIM-2 FRET inh inactive | TEM-1 inh inactive | VIM-2 confirm 2 42
COc1ccc(-c2nnc3c4ccccc4c(C)nn23)cc1S(=O)(=O)N1CCN(CCO)CC1	VIM-2 inh 27 | IMP-1 inh-2 inactive | VIM-2 FRET inh inactive | TEM-1 inh inactive | VIM-2 confirm 2 40
Cc1ccc(-c2nn3c(C)nnc3c3ccccc23)cc1S(=O)(=O)NC(C)(C)CO	VIM-2 inh 22 | IMP-1 inh-2 inactive | VIM-2 FRET inh inactive | TEM-1 inh inactive | VIM-2 confirm 2 37
CN1CCN(c2ccc(NC(=O)c3ccc4c(c3)OCCO4)cc2)CC1	VIM-2 inh 18 | IMP-1 inh-2 inactive | VIM-2 FRET inh inactive | TEM-1 inh inactive | VIM-2 confirm 2 34
Cc1ccc(C)c(NC(=O)CSc2nnc(C)c(=O)n2N)c1	none
COc1ccc(C(C)C)cc1S(=O)(=O)Nc1ccc(Cl)cn1	none
Cc1csc2c(C#N)c(=O)c3c(n12)CCC3	VIM-2 inh 14 | IMP-1 inh-2 inactive | VIM-2 FRET inh inactive | TEM-1 inh inactive | VIM-2 confirm 2 22
Clc1nc(Nc2ccc(N3CCOCC3)cc2)c2ccccc2n1	none
Cc1ccccc1-n1nc2c(c1NC(=O)C(C)C)CS(=O)(=O)C2	none
CCN1CCN(C(=O)CSc2nc3c(c(=O)n(C)c(=O)n3C)n2C)CC1	VIM-2 inh 76 | IMP-1 inh-2 inactive | VIM-2 FRET inh inactive | TEM-1 inh inactive | VIM-2 confirm 2 85
Cc1c(OCC(=O)NCc2ccncc2)ccc2c3c(c(=O)oc12)CCCC3	VIM-2 inh 49 | IMP-1 inh-2 inactive | VIM-2 FRET inh inactive | TEM-1 inh inactive | VIM-2 confirm 2 63
Cc1ccc(-c2nn3c(C)nnc3c3ccccc23)cc1S(=O)(=O)NCCO	VIM-2 inh 30 | IMP-1 inh-2 inactive | VIM-2 FRET inh inactive | TEM-1 inh inactive | VIM-2 confirm 2 37
Cc1ccc(-c2nn3cnnc3c3ccccc23)cc1	VIM-2 inh 17 | IMP-1 inh-2 inactive | VIM-2 FRET inh inactive | TEM-1 inh inactive | VIM-2 confirm 2 27
CCOc1cccc(C(=O)NC(=S)Nc2ccc(N3CCN(CC)CC3)cc2)c1	VIM-2 inh 45 | IMP-1 inh-2 inactive | VIM-2 FRET inh inactive | TEM-1 inh inactive | VIM-2 confirm 2 77
CCCc1cc(=O)oc2c3c(cc(OCC(=O)N[C@@H](C)C(=O)O)c12)OC(C)(C)CC3	VIM-2 inh 18 | IMP-1 inh-2 inactive | VIM-2 FRET inh 41 | TEM-1 inh inactive | VIM-2 confirm 2 24
CCN1CCN(c2ccc(NC(=O)c3cccc(N4CCCC4=O)c3)cc2)CC1	VIM-2 inh 17 | IMP-1 inh-2 inactive | VIM-2 FRET inh inactive | TEM-1 inh inactive | VIM-2 confirm 2 22
Cc1ccc2c(Cl)cc(Cl)c(OCC(=O)N3CCCC3)c2n1	none
COC(=O)c1ccc(NC(=O)c2ccccc2)o1	none
O=C(CCN1C(=O)/C(=C/c2ccccc2)SC1=S)NC1CCS(=O)(=O)C1 (stereo not drawn)	none
Cn1c(=O)cc(N2CCCCC2)[nH]c1=O	none
O=C(/C=C/c1ccc(Br)cc1)NC(=O)c1ccccc1O	none
N#C/C(=C\c1ccc(OCc2ccc(F)cc2)cc1)C(=O)Nc1cccc(C(=O)O)c1	none
CSc1nnc(-c2ccco2)c(-c2ccco2)n1	none
CCCCC(=O)Nc1ccc(NC(=S)NC(=O)CC)cc1OC	none
CN1CCN(c2ccc(NC(=O)c3cccc(OCc4ccccc4)c3)cc2)CC1	VIM-2 inh 12 (no result: MEKK2 WT-MEK5, MEKK3 PB1 HTS, MEKK2mut PB1 HTS) | IMP-1 inh-2 inactive | VIM-2 FRET inh inactive | TEM-1 inh inactive | VIM-2 confirm 2 28
CNC(=O)CSc1nnc(NC(=O)C2CC(=O)N(c3ccccc3OC)C2)s1 (stereo not drawn)	VIM-2 inh 33 | IMP-1 inh-2 inactive | VIM-2 FRET inh inactive | TEM-1 inh inactive | VIM-2 confirm 2 inactive
Cc1cccc(C(=O)Nc2nnc(SCC(=O)NCc3ccco3)s2)c1	VIM-2 inh 18 | IMP-1 inh-2 inactive | VIM-2 FRET inh 37 | TEM-1 inh inactive | VIM-2 confirm 2 24
Cc1cc(C(=O)NCc2ccc(S(N)(=O)=O)cc2)cs1	none
CCOC(=O)N1CCN(CCC(=O)Nc2cc(OC)cc(OC)c2)CC1	none
CCCCCC(=O)Nc1nc(C)c(-c2csc(Nc3ccc(Cl)cc3)n2)s1	none
CCCc1cc(=O)oc2c3c(cc(OCC(=O)N[C@@H](CSC)C(=O)O)c12)OC(C)(C)CC3	VIM-2 inh 37 | IMP-1 inh-2 inactive | VIM-2 FRET inh 68 | TEM-1 inh inactive | VIM-2 confirm 2 44
Cc1c(OCC(=O)N(C)c2ccccc2)ccc2c3c(c(=O)oc12)CCC3	VIM-2 inh 20 | IMP-1 inh-2 inactive | VIM-2 FRET inh inactive | TEM-1 inh inactive | VIM-2 confirm 2 29
Cc1nnc2c3ccccc3c(-c3ccccc3)nn12	VIM-2 inh 24 | IMP-1 inh-2 inactive | VIM-2 FRET inh inactive | TEM-1 inh 1.9 | VIM-2 confirm 2 43
